{
  "source": "BindingDB's records for doi:10.1016/j.bmcl.2018.01.022",
  "about": "(Temple University, 2018)",
  "molecular_target": "T1, Ribonuclease P protein component (Staphylococcus aureus, UniProt P0A0H5)",
  "T1 sequence (P0A0H5 whole entry)": "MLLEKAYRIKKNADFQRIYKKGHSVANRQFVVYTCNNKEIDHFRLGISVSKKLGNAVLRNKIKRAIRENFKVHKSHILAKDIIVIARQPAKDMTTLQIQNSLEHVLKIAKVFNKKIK",
  "test": "Inhibition of Staphylococcus aureus RnpA-mediated mRNA degradation after 15 to 30 mins by ethidium bromide staining based agarose gel electrophoresis",
  "summary_of_the_method": "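Recombinant S. aureus RnpA protein of ≥97% purity was tested in vitro for inhibition of its mRNA degradation activity, following the procedure previously described.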",
  "data": [
    {"smiles": "CC(C)c1ccc(OCC(=O)NNC(=S)NC(=O)c2ccno2)cc1", "values": [
      {"measurement": "IC50", "value": "> 500", "unit": "µM"}
    ]}
  ]
}
